Compound activity (PubChem)
Most compounds without a hit are left out; they make up all but 2.4% or so of the library.
pCIP destab: p/CIP protein destabilization; Q05BA5; F442A p/CIP-EGFP cells, EGFP fluorescence, 16 h; decrease of EGFP signal, % at 10 µM; actives 0.01% (n = 290,000); AID 1984;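 active means EGFP signal decrease of at least 30% at 10 µM or well 3 SD below plate mean, unless failing retest; inactive means the rest, including hits failing retest or dose response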
H9c2 protect: modulators protecting cardiomyocytes from myocardial damage; H9c2 cardiomyocytes, H2O2 injury protection, ATPLite, 2 h; protection from H2O2 cell death, % at 20 µM; actives 0.63% (n = 360,000); AID 588492;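 active means compounds giving at least 50% protection of heart cells from peroxide-induced death in the single-dose screen, raw or plate-pattern-corrected value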
JMJD2C inh: human JMJD2C demethylase inhibition; AID 2099; actives 0.069% (n = 330,000); Q9H3R0; GST-JMJD2C(1-420) H3K9me3 demethylation, DELFIA europium; inhibition, % at 2.35 µM;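 active means more than half of a compound's replicate wells show inhibition beyond 50%, single wells judged on their own value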;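 further: signal counts dimethyl H3K9 product captured on neutravidin plate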
T cruzi repl: T. cruzi replication inhibition | T. cruzi beta-gal in NIH3T3, luminescence, 90 h | inhibition, % (no concentration beside the values) | actives 1.4% (n = 300,000);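 active means mean inhibition across valid replicates above about 55%, limit read from the data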;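 further: signal also drops with host cell toxicity which is not excluded here; higher percent means less beta-gal luminescence so fewer parasites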
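Test system: β-gal T. cruzi (Tulahuen C4) inside NIH/3T3 cells / Quantity: 5,000 cells/well / Measured by: luminescence from GalScreen with 0.05% NP40, read after 60 min / Medium: DMEM plus 2% FBS / Measure: parasite load inhibition, % / Reagent: Tulahuen C4 trypomastigotes, 5000/well / Schedule: co-culture of at least 90 h after 3 h attachment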
PP5 primary: PP5 (human) phosphatase inhibition; AID 1987; purified PP5c, OMFP substrate fluorescence; actives 0.18% (n = 320,000); P53041; inhibition, % at 6.7 µM;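 active means inhibition above the campaign's mean inhibition across all tested compounds plus 3 SD, cut at about 9.5% in these data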
CTSL1 counter: cathepsin L1 inhibition, PFM18AAP counter-screen; actives 0.49% (n = 300,000); inhibition, % at 5.96 µM; recombinant F. hepatica cathepsin L1, Z-Leu-Arg-MCA fluorescence;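 active means inhibition above the mean of all tested compounds plus 3 SD, set per screening campaign, cut at about 17% in these data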
Numbers stand for hits; n = inactive; x = no result given.

SMILES	pCIP destab	H9c2 protect	JMJD2C inh	T cruzi repl	PP5 primary	CTSL1 counter
CN1c2ccc([N+](=O)[O-])cc2CC2(C(=O)NC(=O)NC2=O)C1c1ccccc1 (stereo not given)	n	n	n	n	n	n
COc1ccc(C(O)(c2ccccc2)c2ccncc2)cc1 (stereo not given)	x	n	x	x	x	x
CNC(=O)Oc1ccc2c(c1)C(=O)c1ccccc1CO2	n	n	n	n	n	21.2
CCOc1ccc(CNCCc2ccc3c(c2)OCO3)cc1	n	n	n	67.3	n	n
CC(=O)OC1(c2ccccc2)CC(C(C)(C)C)CN(C(C)(C)C)C1 (stereo not given)	n	n	n	n	n	34.9
CCN(CC)c1ccc(CNCCc2ccc(F)cc2)cc1	n	n	n	n	n	n
COc1cc(OC)c(OC)cc1CNCCc1cccc(F)c1	n	n	n	n	n	n
O=[N+]([O-])c1ccc(N2CCCC(C(F)(F)F)C2)c2ccncc12 (stereo not given)	n	n	n	n	n	n
O=c1c2ccccc2nc(CSc2ncnc3nc[nH]c23)n1-c1ccccc1Cl	n	n	n	n	n	21.2
Cc1ccc(NC2=NCCCS2)cc1Cl	n	n	n	n	n	n
O=c1[nH]c(=S)n(C2CC2)c(O)c1/C=N/Nc1ccccc1	n	n	n	n	n	n
O=P(N1CC1)(N1CC1)N1CCc2ccccc21	x	n	x	x	x	x
Cn1cc(C=C2C(=O)NC(=O)NC2=O)c2ccccc21	n	n	n	n	n	n
O=C(N/N=C/c1c(O)n(C2CCCCC2)c(=S)[nH]c1=O)c1ccccc1	n	63.5	n	n	n	n
COCCCn1c(N)c(C(=O)Nc2sc3c(c2C(=O)OC)CCCC3)c2nc3ccccc3nc21	n	93.2	n	n	n	n
CCOC(=O)c1ccc(-[n+]2c(-c3ccccc3)cc(-c3ccccc3)cc2-c2ccccc2)cc1	x	x	n	65.3	n	n
COC(=O)[C@@H]1[C@@H](C(=O)OC)C2(c3ccccc3-c3ccccc32)N(c2ccc(Cl)cc2)N1C#N	n	n	n	55.8	n	n
CCc1ccc(CN2CCN(Cc3ccc(SC)cc3)CC2)cc1	n	n	n	70.2	n	n
COc1cc(OC)c(OC)cc1CNCCc1ccc(F)cc1	n	n	n	62.5	x	x
O=C(NC1(C(F)(F)F)Oc2ccc(Cl)cc2O1)N1CCC2(CC1)OCCO2 (stereo not given)	n	77.9	n	n	n	n
Cc1nc2ccccc2c(=O)n1/N=C/c1cc(Br)cc(Br)c1O	x	55.3	n	n	n	n
CC/C(=C\C=C\[C@@H]1C=C[C@@H]2CCC[C@H]2[C@@H]1C(=O)c1ccc[nH]1)[C@@H]1O[C@@H]([C@@H](C)C(=O)O)CC[C@@H]1C	n	x	n	65.1	n	n
COC(=O)C1=C(c2ccc(OC(F)(F)F)cc2)C[C@@H]2CC[C@H]1N2C(=O)NC1CC1	x	n	n	x	n	x
COc1cc(OC)c(OC)cc1CNCCc1ccc(OC)c(OC)c1	n	n	n	n	n	n
Fc1ccc(CCNCc2ccc(Cl)c(Cl)c2)cc1	n	n	n	67.2	n	n
SMILES	pCIP destab	H9c2 protect	JMJD2C inh	T cruzi repl	PP5 primary	CTSL1 counter
NC(=O)c1ccc(N)nc1	x	n	x	x	x	x
O=C(CSC1c2ccccc2-c2ccccc21)N/N=C/c1ccccc1O	n	54.2	n	59.7	n	n
COC(=O)C[C@]1(C(=O)OC)CN(C#N)N(c2ccc(Cl)cc2)C12c1ccccc1-c1ccccc12	n	n	n	n	n	n
NCC(O)c1cc(O)c(O)cc1F (stereo not given)	x	n	n	x	n	n
CCCCCCOc1ccc(CN2CCN(C)CC2)cc1	n	n	n	68.3	n	n
C=CCNC(=S)N1Cc2ccccc2-n2nncc2C1	x	n	x	x	x	x
CN1CCc2nc(N)c(C#N)c(-c3ccccc3)c2C1	n	n	n	n	n	n
CN1c2ccc([N+](=O)[O-])cc2CC2(C(=O)NC(=O)N(c3ccccc3)C2=O)C1c1ccccc1 (stereo not given)	n	n	n	71.8	n	n
CN1CCc2nc3sc(C#N)c(N)c3c(-c3cccs3)c2C1	n	n	n	66.6	n	n
CCOc1ccccc1CNCCc1ccc2c(c1)OCO2	n	n	n	n	n	n
CN(C)C1CCc2[nH]c3c(F)cc(F)cc3c2C1 (stereo not given)	x	n	x	x	x	x
